Source: ChEMBL document CHEMBL2321668, “Aromatic bis-N-hydroxyguanidinium derivatives: synthesis, biophysical, and biochemical evaluations” (J Med Chem, 2013)
Structures can show the parent of a compound that is named as a salt. Active and inactive are the calls of the source. The rule behind the calls is not given here.

Tests used:
HL-60 [1] = test: Cytotoxicity against human HL60 cells assessed as reduction in cell viability at 100 uM after 72 hrs by Alamar blue assay; type: functional, cell-based
How it was run: (§1)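 HL-60 cells in log phase, 4 × 10^4 cells/well in RPMI/10% FBS, were treated with a 1:100 dilution of aqueous stocks (1% ddH2O vehicle), final 1–100 μM, for 72 h at 37 °C. AlamarBlue was added for 4.5 h in the dark and fluorescence read at 544/590 nm. Viability is blank-corrected and given as % of vehicle. IC50 comes from sigmoidal dose–response fits. Triplicate wells, at least three experiments.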

Salmonidae = test: Binding affinity to salmon sperm DNA assessed as change in melting temperature at 15 uM by thermal denaturation assay
HL-60 [2] = test: Cytotoxicity against human HL60 cells assessed as reduction in cell viability after 72 hrs by Alamar blue assay; type: functional, cell-based; conditions: HL-60, 72 h; how it was run: as §1
[3] = Dissociation constant, pKa of the compound; type: physicochemical
[4] = Cytotoxicity against human Kelly cells assessed as reduction in cell viability after 72 hrs by Alamar blue assay; type: functional, cell-based
How it was run: (§2)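 Kelly neuroblastoma cells in RPMI/10% FBS, 6000/well, were preincubated 24 h, then given a 1:100 dilution of aqueous stocks (1% ddH2O vehicle) for 72 h at 37 °C. AlamarBlue was added for 4.5 h in the dark and fluorescence read at 544/590 nm. Viability is blank-corrected and given as % of vehicle. IC50 comes from a sigmoidal fit. Triplicate wells, at least three experiments.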

[5] = Binding affinity to poly(dA-dT)2 (unknown origin) assessed as change in melting temperature
MCF7 [6] = test: Cytotoxicity against human MCF7 cells assessed as reduction in cell viability after 72 hrs by Alamar blue assay; type: functional, cell-based; conditions: MCF7, 72 h
How it was run: (§3)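 MCF-7 cells in MEM/10% FBS with nonessential amino acids, 10,000/well, were preincubated 24 h, then treated for 72 h at 37 °C with a 1:100 dilution of aqueous stocks (1% ddH2O vehicle). AlamarBlue was added for 4.5 h in the dark and fluorescence read at 544/590 nm. Viability is blank-corrected and given as % of vehicle. IC50 comes from a sigmoidal dose–response fit. Triplicate wells, at least three experiments.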

[7] = Cytotoxicity against human Kelly cells assessed as reduction in cell viability 50 uM after 72 hrs by Alamar blue assay; type: functional; how it was run: as §2
[8] = Cytotoxicity against human Kelly cells assessed as reduction in cell viability 30 uM after 72 hrs by Alamar blue assay; type: functional; how it was run: as §2
MCF7 [9] = test: Cytotoxicity against human MCF7 cells assessed as reduction in cell viability at 100 uM after 72 hrs by Alamar blue assay; type: functional; how it was run: as §3
[10] = Cytotoxicity against human Kelly cells assessed as reduction in cell viability 100 uM after 72 hrs by Alamar blue assay; type: functional; how it was run: as §2
[11] = Cytotoxicity against human Kelly cells assessed as reduction in cell viability 40 uM after 72 hrs by Alamar blue assay; type: functional; how it was run: as §2
HL-60 [12] = test: Cell cycle arrest in human HL60 cells assessed as accumulation at G0/G1 phase at 50 uM after 72 hrs by flow cytometric analysis (reference value: 59.5 +/- 1.50%); type: functional
HL-60 [13] = test: Cell cycle arrest in human HL60 cells assessed as accumulation at preG1 phase at 50 uM after 48 hrs by flow cytometric analysis (reference value: 1.41 +/- 0.32%); type: functional
HL-60 [14] = test: Cell cycle arrest in human HL60 cells assessed as accumulation at G0/G1 phase at 50 uM after 48 hrs by flow cytometric analysis (reference value: 58.77 +/- 2.33%); type: functional
HL-60 [15] = test: Cell cycle arrest in human HL60 cells assessed as accumulation at Gn phase at 50 uM by flow cytometric analysis; type: functional, cell-based; conditions: TDE = time-dependent effect
HL-60 [16] = test: Cell cycle arrest in human HL60 cells assessed as accumulation at G0/G1 phase at 50 uM after 24 hrs by flow cytometric analysis (reference value: 56.05 +/- 1.40%); type: functional
HL-60 [17] = test: Cell cycle arrest in human HL60 cells assessed as accumulation at preG1 phase at 50 uM by flow cytometric analysis; type: functional, cell-based; conditions: TDE = time-dependent effect
HL-60 [18] = test: Cell cycle arrest in human HL60 cells assessed as accumulation at preG1 phase at 50 uM after 72 hrs by flow cytometric analysis (reference value: 2.21 +/- 0.57%); type: functional
HL-60 [19] = test: Cell cycle arrest in human HL60 cells assessed as accumulation at G0/G1 phase at 50 uM by flow cytometric analysis; type: functional, cell-based; conditions: TDE = time-dependent effect
HL-60 [20] = test: Cell cycle arrest in human HL60 cells assessed as accumulation at Gn phase at 50 uM after 48 hrs by flow cytometric analysis (reference value: 3.02 +/- 0.56%); type: functional
HL-60 [21] = test: Cell cycle arrest in human HL60 cells assessed as accumulation at G2/M phase at 50 uM by flow cytometric analysis; type: functional, cell-based; conditions: TDE = time-dependent effect
HL-60 [22] = test: Cell cycle arrest in human HL60 cells assessed as accumulation at S phase at 50 uM after 24 hrs by flow cytometric analysis (reference value: 24.46 +/- 1.15%); type: functional
HL-60 [23] = test: Cell cycle arrest in human HL60 cells assessed as accumulation at preG1 phase at 50 uM after 24 hrs by flow cytometric analysis (reference value: 0.81 +/- 0.11%); type: functional
HL-60 [24] = test: Cell cycle arrest in human HL60 cells assessed as accumulation at Gn phase at 50 uM after 72 hrs by flow cytometric analysis (reference value: 3.43 +/- 0.48%); type: functional
HL-60 [25] = test: Cell cycle arrest in human HL60 cells assessed as accumulation at G2/M phase at 50 uM after 72 hrs by flow cytometric analysis (reference value: 10.53 +/- 0.81%); type: functional
HL-60 [26] = test: Cell cycle arrest in human HL60 cells assessed as accumulation at G2/M phase at 50 uM after 24 hrs by flow cytometric analysis (reference value: 16.73 +/- 0.59%); type: functional
HL-60 [27] = test: Cell cycle arrest in human HL60 cells assessed as accumulation at S phase at 50 uM after 48 hrs by flow cytometric analysis (reference value: 24.29 +/- 1.37%); type: functional
HL-60 [28] = test: Cell cycle arrest in human HL60 cells assessed as accumulation at Gn phase at 50 uM after 24 hrs by flow cytometric analysis (reference value: 2.96 +/- 0.79%); type: functional
HL-60 [29] = test: Cell cycle arrest in human HL60 cells assessed as accumulation at G2/M phase at 50 uM after 48 hrs by flow cytometric analysis (reference value: 11.35 +/- 1.05%); type: functional
HL-60 [30] = test: Cell cycle arrest in human HL60 cells assessed as accumulation at S phase at 50 uM by flow cytometric analysis; type: functional, cell-based; conditions: TDE = time-dependent effect
HL-60 [31] = test: Cell cycle arrest in human HL60 cells assessed as accumulation at S phase at 50 uM after 72 hrs by flow cytometric analysis (reference value: 23.58 +/- 1.38%); type: functional
DNA = test: Binding affinity to calf thymus DNA assessed as change in melting temperature; type: nucleic-acid assay; conditions: Bos taurus

## N/C(=N\O)Nc1ccc(C(=O)c2ccc(N/C(N)=N/O)cc2)cc1
HL-60 [1]
  Activity: inactive
Salmonidae
  ΔTm: 0 °C
HL-60 [2]
  IC50: > 100 µM

## N=C(N)c1ccc(-c2ccc(-c3ccc(C(=N)N)cc3)o2)cc1 [FURAMIDINE HYDROCHLORIDE]
[3]
  pKa: 10.4
[4]
  IC50: 27.4 µM
[5]
  ΔTm: 26.2 °C
HL-60 [2]
  IC50: 77.6 µM
MCF7 [6]
  IC50: 92.8 µM

## Cl.N/C(=N\O)Nc1ccc(Oc2ccc(N/C(N)=N/O)cc2)cc1
[7]
  Activity: 89.9%
[3]
  pKa: 8.3
[8]
  Activity: 76.2%
MCF7 [9]
  Activity: 53%
[4]
  IC50: 12.2 µM
Salmonidae
  ΔTm: 1 °C
HL-60 [2]
  IC50: 65.5 µM
[10]
  Activity: 95.8%
[11]
  Activity: 86.4%
MCF7 [6]
  IC50: 45.2 µM

## Cl.N/C(=N\O)Nc1ccc(Sc2ccc(N/C(N)=N/O)cc2)cc1
HL-60 [12]
  Activity: 44.8%
HL-60 [13]
  Activity: 6.44%
HL-60 [14]
  Activity: 56.62%
HL-60 [15]
  Activity: tde
[7]
  Activity: 95%
HL-60 [16]
  Activity: 55.9%
HL-60 [17]
  Activity: tde
HL-60 [18]
  Activity: 22.2%
[8]
  Activity: 79.4%
HL-60 [19]
  Activity: tde
MCF7 [9]
  Activity: 23.1%
HL-60 [20]
  Activity: 1.94%
[4]
  IC50: 8.6 µM
HL-60 [21]
  Activity: tde
Salmonidae
  ΔTm: 1 °C
HL-60 [22]
  Activity: 25.85%
HL-60 [23]
  Activity: 1.53%
HL-60 [24]
  Activity: 2.1%
HL-60 [2]
  IC50: 46.4 µM
HL-60 [25]
  Activity: 14.54%
HL-60 [26]
  Activity: 14.57%
HL-60 [27]
  Activity: 21.71%
HL-60 [28]
  Activity: 2.35%
HL-60 [29]
  Activity: 10.78%
[10]
  Activity: 96.8%
[11]
  Activity: 93.9%
MCF7 [6]
  IC50: > 100 µM
HL-60 [30]
  Activity: tde
HL-60 [31]
  Activity: 15.99%

## Cl.N/C(=N\O)Nc1ccc(Cc2ccc(N/C(N)=N/O)cc2)cc1
MCF7 [9]
  Activity: 29.8%
Salmonidae
  ΔTm: 0 °C
HL-60 [2]
  IC50: 71.3 µM
MCF7 [6]
  IC50: > 100 µM

## N/C(=N\O)Nc1ccc(CCc2ccc(N/C(N)=N/O)cc2)cc1
Salmonidae
  ΔTm: 0 °C

## N/C(=N\O)Nc1ccc(NC(=O)c2ccc(N/C(N)=N/O)cc2)cc1
Salmonidae
  ΔTm: 1 °C

## N=C(N)c1ccc(OCCCCCOc2ccc(C(=N)N)cc2)cc1
DNA
  ΔTm: 10.7 °C

## N/C(=N\O)c1ccc(OCCCCCOc2ccc(/C(N)=N/O)cc2)cc1
DNA
  ΔTm: 0.2 °C
